# Bioassay records as filed in PubChem.
# HCV NS3 hel inh: inhibitors of HCV NS3 helicase, primary screen, biochemical, Cy5 molecular beacon fluorescence | NS3 helicase DNA unwinding | AID 1800, 2009 | hit rate 0.56% among 290,000 | inhibition, % at 10.9 µM;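 active = inhibition above the mean of all tested compounds plus 3 SD, set per campaign, cut at about 35% in these data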;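 also: 0% = DMSO wells and 100% = thioflavine S control wells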
#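 Assay system: hepatitis C virus NS3 helicase domain fragment enzyme. Also added: annealed dual-labelled DNA beacon duplex, ATP-started. Timing: 1 h reaction at 25 °C, ATP-initiated. Technique: Cy5 fluorescence at 0 and 60 min, beacon hairpin quenching. Evaluation: % inhibition of unwinding. Replication: one well per compound.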
# HSF1 activator: HSF-1 activators, primary screen, NIH3T3-HGL cells, MG132 stress, luminescence, single point; NIH3T3-HGL HSF-1 luciferase reporter, 8 h; 100% = twice DMSO control signal; activation, % at 9 µM; AID 504408, 2011; hit rate 1.7% among 300,000;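 active = mean replicate activation of at least 50% with a set share of replicates each reaching 50%; inconclusive = only one of those two conditions met; inactive = mean below 50% and too few replicates reaching it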;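 also: 0% = median of the neutral control wells and 100% = twice that signal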
# HSP90 inh: HSP90 inhibitors, primary screen, cell lysate, luminescence; Heat shock protein HSP 90 (rabbit reticulocyte lysate; luciferase refolding); Rabbit reticulocyte lysate, luciferase refolding luminescence, 3 h; inhibition, % at 5.6 µM; hit rate 0.91% among 290,000; AID 1789, 2009;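 active = inhibition above the screen-wide mean plus 3 SD, computed separately per campaign, cut at about 16% in these data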;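 also: 0% = DMSO wells and 100% = 60 µM geldanamycin wells; inhibitors lower the luminescence because luciferase stays unfolded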
# Hep lipid drop: inhibitors of hepatocyte lipid droplet formation, primary screen, imaging, high-throughput imaging, BODIPY stain; AML12 mouse hepatocytes, oleate lipid droplets; inhibition, % at 6.5 µM; hit rate 0.4% among 240,000;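 active = lipid droplet intensity inhibited by at least 50%, with more than 500 cells counted; inconclusive = wells with under 300 cells, treated as cytotoxic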
#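 Material – AML12 mouse liver cells · Also added – oleate loading, 100 µM · Compound dosing – 6.5 µM single-point dosing · Times – overnight treatment with compound plus oleate · Measured by – fluorescence imaging, 20x objective, two fields per well · Read-out – percent inhibition of filter-corrected integrated lipid droplet intensity per well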
# HSF1 inh: HSF1 inhibitors in luciferase reporter cells, primary screen, cell-based, NIH3T3, luminescence. NIH3T3-HGL HSE-luciferase, MG132-induced, luminescence 8 h; stronger effect = lower value. activity change, negative = inhibition, % at 7.5 µM (by protocol). hit rate 0.77% among 300,000;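 active = more than half of replicate wells show activity change below -50%, luminescence cut by over half; inconclusive = some wells, but at most half, below -50%; inactive = no replicate well below -50%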;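 also: luciferase reports HSF-1 transcriptional activity via heat shock element; 0% = median of DMSO wells and -100% = zero luminescence signal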
# HSP90 confirm: HSP90 inhibitors, confirmation, cell lysate, luminescence; shares compounds with HSP90 inh; rabbit reticulocyte lysate, luciferase refolding luminescence, 3 h; inhibition, % at 5.9 µM; hit rate 64% among 2,300; in the data active = inhibition above about 18%;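 also: 0% = vehicle wells and 100% = reference inhibitor wells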
# luciferase ctr: firefly luciferase inhibitors, HSP90 counter-screen, confirmation, artefact control for HSP90 inhibitor project, biochemical, luminescence, triplicate; shares compounds with HSP90 inh; purified native firefly luciferase; inhibition, % at 5.9 µM; hit rate 48% among 2,300;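 active = inhibition above the mean inhibition of all tested sample wells plus 3 SD, cut at about 10% in these data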;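 also: 0% = DMSO with luciferase and 100% = wells lacking luciferase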
# Target sequence (P08659 whole entry, looked up): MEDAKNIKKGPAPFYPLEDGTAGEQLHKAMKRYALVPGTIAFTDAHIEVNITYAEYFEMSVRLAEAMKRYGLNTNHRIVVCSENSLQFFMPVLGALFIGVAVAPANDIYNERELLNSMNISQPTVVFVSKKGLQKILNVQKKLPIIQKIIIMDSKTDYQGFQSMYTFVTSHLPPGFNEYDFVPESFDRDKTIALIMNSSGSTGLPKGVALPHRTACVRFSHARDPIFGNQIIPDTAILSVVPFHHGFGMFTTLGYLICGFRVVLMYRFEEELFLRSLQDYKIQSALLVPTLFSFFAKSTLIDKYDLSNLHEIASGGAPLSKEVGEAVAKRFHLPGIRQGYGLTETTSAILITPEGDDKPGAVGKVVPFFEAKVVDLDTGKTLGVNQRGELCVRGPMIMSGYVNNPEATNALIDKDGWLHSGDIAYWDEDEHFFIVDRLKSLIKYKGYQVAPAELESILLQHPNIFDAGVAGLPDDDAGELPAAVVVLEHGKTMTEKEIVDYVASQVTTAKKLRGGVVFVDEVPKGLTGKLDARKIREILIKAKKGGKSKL
# * = called active by the depositor; ? = inconclusive; . = no result given. In the library only some 3.8% were active in any assay of this set; here they are far more common.
SMILES,HCV NS3 hel inh,HSF1 activator,HSP90 inh,Hep lipid drop,HSF1 inh,HSP90 confirm,luciferase ctr
CN1CCN(C(=O)c2ccc(COc3ccc(C(C)(C)C)cc3)o2)CC1,-39,43,5,.,19,.,.
O=C(c1ccc(-c2nc3ccccc3s2)s1)N1CCOCC1,5,-56,64*,1,-47,85*,79*
O=C(O)C(=O)/C(=C\c1ccc(Cl)cc1)c1ccc2ccccc2n1,-3,30,22*,2,10,-4,-5
Nc1cccc(-c2nc3ccc(N)cc3s2)c1,-7,2,20*,.,-5,66*,53*
Cc1ccc(C(=O)/C=C2\NCCNC2=O)cc1,-6,49,7,14,19,.,.
CCCSc1nc2c3c(sc2c(=O)[nH]1)CC(C)(CC)OC3 (centres undefined),2,18,2,10,0,.,.
O=C(NN=C(Cc1ccccc1)Cc1ccccc1)C1CC1,3,8,-5,-9,-4,.,.
COc1ccc(S(=O)(=O)NNC(=O)c2ccc(-n3c(C)ccc3C)cc2)cc1,13,-7,-1,3,-1,.,.
Cc1ccccc1Nc1nc(-c2sc(NC(=O)c3ccc([N+](=O)[O-])cc3)nc2C)cs1,-2,2,79*,.,-2,53*,-4
CCN(CC)S(=O)(=O)c1cccc(NC(=O)COC(=O)c2cccs2)c1,-7,3,-1,6,-7,.,.
O=C(OCc1ccc(Br)cc1)c1cccnc1,-6,-7,41*,-3,-5,-5,-16
Brc1ccc(-c2ncc3ccccn23)cc1,15,.,27*,-18,.,1,-12
C/C(=C\C(=O)c1ccccc1)NNc1nc2ccccc2s1,-5,25,37*,.,11,-5,-11
C/C(=N\Nc1ccc(Cl)c(C(=O)O)c1)c1ccc(N2CCOCC2)cc1,14,19,18*,-6,8,9,-4
O=C1CCCc2nc3c(cc21)C(O)Oc1ccccc1-3 (centres undefined),14,0,-2,1,-6,.,.
O=c1ccc(-c2ccc(S(=O)(=O)NCC3CCN(Cc4ccccc4F)CC3)s2)n[nH]1,-27,24,0,10,2,.,.
COc1ccc(C(=O)NCCC2=CCCCC2)cc1,4,6,32*,-2,-4,54*,48*
O=C(N/N=C/c1cc(O)ccc1Br)c1cccnc1,18,-14,37*,.,0,-4,-8
CC/C(=N\Nc1nncc2ccccc12)c1ccc(F)cc1,15,18,17*,2,24,-5,-25
Cc1ccc(C)c(NC(=O)COC(=O)COc2cccc3c2OC(C)(C)C3)c1,.,7,.,.,-3,.,.
O=C(Nc1cccc(C(=O)O)c1)Nc1cccc2ccccc12,18,-15,19*,.,-8,32*,15*
Cc1cccc(OCC(=O)Nc2cc(C)c(C)cc2O)c1,-3,12,-4,.,5,.,.
O=C(Nc1cccc(C(=O)Nc2cccc(Br)c2)c1)c1ccccc1,-4,7,1,13,10,.,.
CC(C)CC1(C)NC(=O)N(CC(=O)Nc2cccc(S(=O)(=O)N(C)c3ccccc3)c2)C1=O (centres undefined),0,-1,0,-12,3,.,.
COC(=O)c1ccc(NC(=O)c2ccc3nccnc3c2)cc1,-1,11,0,15,5,.,.
SMILES,HCV NS3 hel inh,HSF1 activator,HSP90 inh,Hep lipid drop,HSF1 inh,HSP90 confirm,luciferase ctr
Clc1ccc(CSc2nc3ccncc3[nH]2)cc1,-8,56*,27*,.,23,64*,45*
O=c1c2sc(-c3ccccc3)cc2nc2n1CCC2,-4,6,24*,-18,0,48*,32*
CC(Oc1ccc(Cl)cc1)/C(N)=N/O (centres undefined),9,2,2,1,-5,.,.
Cc1onc(-c2ccccc2)c1C(=O)OCC(=O)NCc1ccc(F)cc1,5,15,7,12,6,.,.
CCc1ccc(S(=O)(=O)/N=C2\C=C(Nc3ccc(O)cc3)C(=O)c3ccccc32)cc1,-24,-96,31*,-3,-95*,72*,-8
COc1cccc(C2/C(=C(/O)c3cnn(-c4ccccc4)c3C)C(=O)C(=O)N2CCN(C)C)c1OC (centres undefined),7,-3,3,6,0,.,.
O=C(O)c1ccc(N/N=C/c2c[nH]c3ccccc23)cc1,7,-80,82*,.,-78*,89*,86*
CCc1ccc(-c2cc3c(=O)n(CC(=O)NCCCN4CCN(CC)CC4)nc(C)n3n2)cc1,-27,20,-2,-6,0,.,.
c1ccc2c(c1)CC1(CCCC1)n1nnnc1-2,-2,-5,18*,.,-5,0,-4
O=C(Nc1cccc(C(=O)O)c1)Nc1ccccc1Cl,16,-38,77*,5,-38,74*,71*
N#Cc1cc2cc3c(cc2nc1SCC(=O)N1CCOCC1)OCCO3,14,-44,21*,-10,?,17*,-3
COCCNC(=O)c1cc2sccc2n1C,1,6,-2,10,3,.,.
COc1cccc(CNC(=O)C2=C(C)C(=O)OC23CCC(C)CC3)c1 (centres undefined),3,-4,35*,.,-4,-2,-4
Cc1ccccc1Nc1nc(-c2sc(NC(=O)c3cccc(Cl)c3)nc2C)cs1,-14,-1,78*,.,24,52*,-6
C=CCc1c(C)nc2ccc(C(=O)OCC)cc2c1Cl,-6,8,4,29,6,.,.
COc1ccc(O)c(C(=O)c2cnc3c(c2)c(C)nn3CCO)c1,-33,6,4,9,7,.,.
CCc1ccc(-c2nc(CS(=O)CC(=O)O)c(C)o2)cc1 (centres undefined),-1,-23,15,-3,-1,.,.
COc1cc2cc(CN(C(=O)NC3CCCCC3)C3CCCC3)c(=O)[nH]c2cc1OC,1,-54,22*,.,-44,-4,-8
CC(=O)Nc1ccc(N(CC(=O)NC2CCCCC2)C(=O)Cn2nnc(-c3ccccc3)n2)cc1,-2,13,-1,13,-3,.,.
CC(C)(C)NC(=S)NCc1ccncc1,19,7,23*,2,-7,-2,-4
NNC(=O)c1c(O)c2cccc3c2n(c1=O)CCC3,-4,-3,19*,0,-3,3,-5
